Reference: ChEMBL document CHEMBL5244228, “Novel linked butanolide dimer compounds increase adiponectin production during adipogenesis in human mesenchymal stem cells through peroxisome proliferator-activated receptor γ modulation” (Eur J Med Chem, 2020)
Calls of active or inactive are those of the source. No cut-off for these calls is given here.

Tests used:
[1] = target: T1, Peroxisome proliferator-activated receptor gamma (Homo sapiens) (UniProt P37231); test: Displacement of Fluormone Pan-PPAR Green from GST-tagged human PPAR-gamma ligand binding domain at 10 uM by LanthaScreen TR-FRET competitive binding assay
T1 sequence (whole entry): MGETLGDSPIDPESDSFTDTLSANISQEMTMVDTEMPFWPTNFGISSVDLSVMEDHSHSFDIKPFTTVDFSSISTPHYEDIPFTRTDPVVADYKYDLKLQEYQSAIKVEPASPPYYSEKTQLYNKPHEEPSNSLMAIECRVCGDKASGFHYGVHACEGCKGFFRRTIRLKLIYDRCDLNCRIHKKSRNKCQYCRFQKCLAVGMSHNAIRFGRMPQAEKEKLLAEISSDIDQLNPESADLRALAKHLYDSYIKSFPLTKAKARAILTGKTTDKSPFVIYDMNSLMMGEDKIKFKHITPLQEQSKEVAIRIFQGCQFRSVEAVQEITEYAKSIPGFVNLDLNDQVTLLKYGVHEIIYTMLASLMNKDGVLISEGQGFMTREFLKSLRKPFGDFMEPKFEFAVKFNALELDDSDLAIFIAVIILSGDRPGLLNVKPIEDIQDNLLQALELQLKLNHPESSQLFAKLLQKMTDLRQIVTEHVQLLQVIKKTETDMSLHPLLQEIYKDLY
Procedure, shortened: (§1)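 TR-FRET competitive binding run with a LanthaScreen kit, following a previously described protocol; values read on a plate reader.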

[2] = target: T2, Peroxisome proliferator-activated receptor gamma (Homo sapiens, UniProt P37231); test: Agonist activity at PPAR-gamma in human BMMSC cells assessed as induction of adiponectin production in presence of IDX adipogenic induction medium and measured on day 5 by ELISA; assay type: cell-based
T2 sequence (P37231 whole entry): T1 sequence (whole entry)

[3] = target: T2, Peroxisome proliferator-activated receptor gamma; test: Displacement of [3H]rosiglitazone from human PPAR-gamma incubated for 1 day by radioligand binding assay
[4] = target: T3, Peroxisome proliferator-activated receptor alpha (Homo sapiens) (UniProt Q07869); test: Displacement of Fluormone Pan-PPAR Green from GST-tagged human PPAR-alpha ligand binding domain at 10 uM by LanthaScreen TR-FRET competitive binding assay; procedure, shortened: as §1
T3 sequence (whole entry): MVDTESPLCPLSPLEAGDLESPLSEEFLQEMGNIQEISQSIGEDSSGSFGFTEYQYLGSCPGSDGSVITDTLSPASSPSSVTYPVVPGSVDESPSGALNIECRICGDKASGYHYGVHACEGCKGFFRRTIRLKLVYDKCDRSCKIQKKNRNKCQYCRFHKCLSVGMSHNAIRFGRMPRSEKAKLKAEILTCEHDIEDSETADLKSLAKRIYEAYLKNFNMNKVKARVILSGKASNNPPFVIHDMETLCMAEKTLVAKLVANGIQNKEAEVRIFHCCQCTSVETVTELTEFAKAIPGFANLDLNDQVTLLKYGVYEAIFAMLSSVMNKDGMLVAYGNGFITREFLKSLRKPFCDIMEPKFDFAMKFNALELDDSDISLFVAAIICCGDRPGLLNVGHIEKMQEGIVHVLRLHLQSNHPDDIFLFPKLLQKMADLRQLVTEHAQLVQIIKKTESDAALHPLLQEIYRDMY

[5] = target: T4, Peroxisome proliferator-activated receptor delta (Homo sapiens) (UniProt Q03181); test: Displacement of Fluormone Pan-PPAR Green from GST-tagged human PPAR-delta ligand binding domain at 10 uM by LanthaScreen TR-FRET competitive binding assay; procedure, shortened: as §1
T4 sequence (whole entry): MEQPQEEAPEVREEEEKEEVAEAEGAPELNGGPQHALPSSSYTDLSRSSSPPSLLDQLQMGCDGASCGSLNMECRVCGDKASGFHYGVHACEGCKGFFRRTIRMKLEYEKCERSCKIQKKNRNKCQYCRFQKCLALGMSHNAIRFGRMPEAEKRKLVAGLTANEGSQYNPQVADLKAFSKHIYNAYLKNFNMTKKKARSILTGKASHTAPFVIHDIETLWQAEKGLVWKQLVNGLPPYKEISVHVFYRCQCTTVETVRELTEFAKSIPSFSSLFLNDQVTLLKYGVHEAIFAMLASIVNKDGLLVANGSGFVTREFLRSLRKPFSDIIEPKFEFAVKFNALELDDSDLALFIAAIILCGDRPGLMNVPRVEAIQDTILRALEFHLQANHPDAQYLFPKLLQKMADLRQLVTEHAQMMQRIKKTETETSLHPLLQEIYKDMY

[6] = target: T1, Peroxisome proliferator-activated receptor gamma (Homo sapiens); test: Partial agonist activity at PPAR-gamma in human BMMSC cells assessed as inhibition of pioglitazone-induced adiponectin production at 1 to 10 uM in presence of IDX adipogenic induction medium and pioglitazone and measured on day 5 by ELISA; assay type: cell-based; details: filed as partial agonist, dose 1-10 µM, time 5.0 day
Procedure, shortened: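 Human bone marrow MSCs grown in DMEM (1 g/L glucose), 10% FBS, 1% pen-strep. Adipogenesis induced in DMEM (4.5 g/L glucose), 10% FBS, insulin, dexamethasone, IBMX, with compounds co-added alongside pioglitazone. Supernatants collected on day 5; adiponectin quantified by ELISA. Mean ± SD, n = 3.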

[7] = target: T1, Peroxisome proliferator-activated receptor gamma (Homo sapiens); test: Displacement of [3H]rosiglitazone from human PPAR-gamma at 30 uM incubated for 1 day by radioligand binding assay; details: filed as agonist

Structure (SMILES)	Activity ([1]; filed as agonist)	EC50 [2] [µM]	Ki [3] [µM]	Activity [4]	Activity [5]	Activity ([1]; filed as partial agonist)	Activity [6]	Activity [7] [%]
CCCCCCCCCCCCC/C=C1/C(=O)O[C@@H](C)[C@@H]1O	Active	> 30	1.9	inactive	inactive			
CCCC=C1C(=O)O[C@@H](C)[C@@H]1O	Active	19	22	inactive	inactive			
CCCCCCCCCCCC/C=C1/C(=O)O[C@@H](C)[C@H]1O	Active			inactive	inactive			
CCCCCCCCC/C=C1/C(=O)O[C@@H](C)[C@H]1O	Active			inactive	inactive			
CCCCCCCCCCCCC/C=C1/C(=O)O[C@@H](C)[C@H]1O		> 30	9.2	inactive	inactive	Active	Dose-Dependent Effect	
CCCCCCCCCCC/C=C1/C(=O)O[C@@H](C)[C@H]1O	Active			inactive	inactive			
CCCCCCCCCC/C=C1/C(=O)O[C@@H](C)[C@H]1O	Active			inactive	inactive			
CCCCCCCC/C=C1/C(=O)O[C@@H](C)[C@H]1O	Active			inactive	inactive			
CCC/C=C1/C(=O)O[C@@H](C)[C@H]1O	Active	25.3	> 30	inactive	inactive			48.5
CCCCC/C=C1/C(=O)O[C@@H](C)[C@H]1O	Active			inactive	inactive			
CCCCC/C=C1/C(=O)O[C@@H](C)[C@@H]1O	Active			inactive	inactive			
CCCCCCC/C=C1/C(=O)O[C@@H](C)[C@H]1O	Active			inactive	inactive			
